Measured values taken from ChEMBL document CHEMBL5230175, “The war on hTG2: warhead optimization in small molecule human tissue transglutaminase inhibitors” (RSC Med Chem, 2023).

Tests used:
[1] = biological target: T1, Protein-glutamine gamma-glutamyltransferase E (Homo sapiens) (UniProt Q08188); assay: Reversible inhibition of activated human TG3 using peptidic FRET-quenched probe A101 as substrate by fluorescence based assay relative to control; details: concentration not given here
T1 sequence (whole entry): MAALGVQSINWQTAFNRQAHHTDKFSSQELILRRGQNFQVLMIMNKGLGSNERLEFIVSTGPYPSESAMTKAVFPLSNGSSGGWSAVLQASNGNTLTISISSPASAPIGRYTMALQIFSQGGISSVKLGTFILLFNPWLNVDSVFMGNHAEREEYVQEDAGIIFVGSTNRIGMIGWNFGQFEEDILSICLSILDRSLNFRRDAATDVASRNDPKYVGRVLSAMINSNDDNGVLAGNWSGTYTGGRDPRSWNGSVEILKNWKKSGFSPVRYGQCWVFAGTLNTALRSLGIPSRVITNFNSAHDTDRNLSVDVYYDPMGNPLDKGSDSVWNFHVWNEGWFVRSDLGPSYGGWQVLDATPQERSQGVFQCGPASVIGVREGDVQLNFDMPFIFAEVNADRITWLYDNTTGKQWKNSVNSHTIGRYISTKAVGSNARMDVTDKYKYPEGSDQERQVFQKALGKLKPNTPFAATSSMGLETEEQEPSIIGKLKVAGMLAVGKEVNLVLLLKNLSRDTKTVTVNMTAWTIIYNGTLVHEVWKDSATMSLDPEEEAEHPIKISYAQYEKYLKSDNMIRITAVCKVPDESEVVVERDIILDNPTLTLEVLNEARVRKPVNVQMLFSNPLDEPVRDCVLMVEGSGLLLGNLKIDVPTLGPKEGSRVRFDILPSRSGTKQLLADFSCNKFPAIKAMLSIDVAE

[2] = biological target: T2, Protein-glutamine gamma-glutamyltransferase (Homo sapiens, UniProt P21980); assay: Irreversible inhibition of human recombinant tissue transglutaminase expressed in Escherichia coli using Cbz-Glu-(gamma-p-nitrophenylester)Gly (AL5) as substrate assessed as substrate hydrolysis by measuring KI incubated for 20 mins by colorimetric analysis
T2 sequence (P21980 whole entry): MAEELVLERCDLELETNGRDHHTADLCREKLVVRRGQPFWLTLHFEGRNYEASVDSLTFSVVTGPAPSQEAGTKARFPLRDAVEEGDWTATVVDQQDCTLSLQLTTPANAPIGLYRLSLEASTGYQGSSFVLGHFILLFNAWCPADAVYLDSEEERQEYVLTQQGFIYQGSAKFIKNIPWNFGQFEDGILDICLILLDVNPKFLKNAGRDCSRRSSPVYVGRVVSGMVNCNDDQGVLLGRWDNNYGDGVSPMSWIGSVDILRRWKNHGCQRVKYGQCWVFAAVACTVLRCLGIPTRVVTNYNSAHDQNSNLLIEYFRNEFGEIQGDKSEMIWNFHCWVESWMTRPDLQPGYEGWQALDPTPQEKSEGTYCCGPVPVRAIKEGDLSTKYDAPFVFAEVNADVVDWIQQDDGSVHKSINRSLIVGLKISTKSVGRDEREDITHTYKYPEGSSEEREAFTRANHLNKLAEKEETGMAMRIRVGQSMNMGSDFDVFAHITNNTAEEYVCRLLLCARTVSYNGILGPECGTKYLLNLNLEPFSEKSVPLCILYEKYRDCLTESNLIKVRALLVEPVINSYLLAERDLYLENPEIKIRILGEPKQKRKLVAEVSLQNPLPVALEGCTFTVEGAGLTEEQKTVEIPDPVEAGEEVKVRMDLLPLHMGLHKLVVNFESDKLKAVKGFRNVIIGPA

[3] = biological target: T3, Protein-glutamine gamma-glutamyltransferase (Homo sapiens) (UniProt P21980); assay: Inhibition of human recombinant tissue transglutaminase expressed in Escherichia coli using Cbz-Glu-(gamma-p-nitrophenylester)Gly (AL5) as substrate assessed as substrate hydrolysis by measuring Kinact incubated for 20 mins by colorimetric analysis
T3 sequence (whole entry): T2 sequence (P21980 whole entry)

[4] = biological target: T3, Protein-glutamine gamma-glutamyltransferase (Homo sapiens); assay: Irreversible inhibition of human recombinant tissue transglutaminase expressed in Escherichia coli using Cbz-Glu-(gamma-p-nitrophenylester)Gly (AL5) as substrate assessed as substrate hydrolysis by measuring Kinact/Ki ratio incubated for 20 mins by colorimetric analysis
[5] = Ratio of Kinact/Ki for inhibition of human tissue transglutaminase assessed as substrate hydrolysis to corrected second order rate constant (K2 corrected) for GSH reactivity in aqueous buffer assessed as GSH adduct formation; assay type: physicochemical
[6] = biological target: T3, Protein-glutamine gamma-glutamyltransferase (Homo sapiens); assay: Irreversible inhibition of human recombinant tissue transglutaminase expressed in Escherichia coli using Cbz-Glu-(gamma-p-nitrophenylester)Gly (AL5) as substrate assessed as substrate hydrolysis by measuring Kinact/Ki ratio by linear regression analysis
How it was run: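 For TG2/AL5 under Kitz–Wilson conditions (100 μM AL5, pH 6.9 MOPS, 25 °C, 405 nm), kinact/KI was taken from simple linear regression of kobs against corrected inhibitor concentration at the lowest inhibitor concentrations.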

[7] = biological target: T4, Protein-glutamine gamma-glutamyltransferase 6 (Homo sapiens) (UniProt O95932); assay: Irreversible inhibition of human TG6 using Cbz-Glu-(gamma-p-nitrophenylester)Gly (AL5) as substrate assessed as substrate hydrolysis by measuring observed binding constant incubated for 60 mins by colorimetric assay
T4 sequence (whole entry): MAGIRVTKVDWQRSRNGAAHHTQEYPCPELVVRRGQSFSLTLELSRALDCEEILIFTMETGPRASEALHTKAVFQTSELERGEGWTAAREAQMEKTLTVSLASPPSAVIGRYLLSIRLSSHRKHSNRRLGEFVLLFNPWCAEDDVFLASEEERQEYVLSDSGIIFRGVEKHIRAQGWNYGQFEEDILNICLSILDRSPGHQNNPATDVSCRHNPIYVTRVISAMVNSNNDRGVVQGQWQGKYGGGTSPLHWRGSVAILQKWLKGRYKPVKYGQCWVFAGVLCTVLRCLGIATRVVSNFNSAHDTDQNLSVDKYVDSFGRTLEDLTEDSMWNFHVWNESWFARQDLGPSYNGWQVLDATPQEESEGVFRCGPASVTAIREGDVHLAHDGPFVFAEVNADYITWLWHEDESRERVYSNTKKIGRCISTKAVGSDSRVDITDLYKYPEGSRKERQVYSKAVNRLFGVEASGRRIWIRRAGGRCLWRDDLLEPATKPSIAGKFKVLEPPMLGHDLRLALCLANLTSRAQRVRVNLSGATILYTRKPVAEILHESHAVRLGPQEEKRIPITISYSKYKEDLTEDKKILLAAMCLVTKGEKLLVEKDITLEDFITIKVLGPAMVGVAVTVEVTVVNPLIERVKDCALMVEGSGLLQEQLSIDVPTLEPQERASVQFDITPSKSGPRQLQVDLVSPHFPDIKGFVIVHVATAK

| inhibition [1] | Ki [2] | Kinact [3] | Ratio [4] | Ratio [5] | Ratio [6] | K [7] | Compound |
| --- | --- | --- | --- | --- | --- | --- | --- |
| 41.5% | 0.15 µM | 1.23 min⁻¹ | 8050 10^3/M/min | 5.437 | 4540 10^3/M/min | – | O=C(CCl)NCC(=O)N1CCN(C(=O)C23CC4CC(CC(C4)C2)C3)CC1 |
| 59.1% | – | – | – | – | – | 0.02 min⁻¹ | C=CC(=O)NCC(=O)N1CCN(C(=O)C23CC4CC(CC(C4)C2)C3)CC1 |
